# Results published in ChEMBL document CHEMBL1138563, “Synthesis and in vitro antimicrobial activity of some novel substituted benzimidazole derivatives having potent activity against MRSA” (2009).
# Assays:
# Format in all cases: functional
# Bacillus subtilis = assay: Antimicrobial activity against Bacillus subtilis ATCC 6633 by tube dilution method
# Outline: (§1)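 Tube dilution MIC determination. Test agents and reference drugs are dissolved as a stock in 50% DMSO–water, then diluted 4-fold with culture medium plus inoculum. The first dilution (12.5% DMSO) is excluded from scoring. The read-out is the minimum inhibitory concentration.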
# Staphylococcus aureus [1] = assay: Antimicrobial activity against Staphylococcus aureus ATCC 25923 by tube dilution method
# Outline: (§2)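 Tube dilution MIC assay. Compounds and standard drugs were dissolved in 50% DMSO–water as stock. The stock was diluted 4-fold with culture medium plus bacterial suspension to give the starting test concentration. That initial tube contained 12.5% DMSO, so no data were taken from it. The MIC was then read across the dilution series.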
# Candida albicans = assay: Antimicrobial activity against Candida albicans ATCC 10145 by tube dilution method; outline: as §1
# Staphylococcus aureus [2] = assay: Antimicrobial activity against methicillin-resistant Staphylococcus aureus isolates by tube dilution method; outline: as §2
# Staphylococcus aureus [3] = assay: Antimicrobial activity against methicillin-resistant Staphylococcus aureus ATCC […] by tube dilution method; outline: as §2
# Escherichia coli = assay: Antimicrobial activity against Escherichia coli ATCC 25922 by tube dilution method; outline: as §1
SMILES,MIC (Bacillus subtilis) [µg/mL],MIC (Staphylococcus aureus [1]) [µg/mL],MIC (Candida albicans) [µg/mL],MIC (Staphylococcus aureus [2]) [µg/mL],MIC (Staphylococcus aureus [3]) [µg/mL],MIC (Escherichia coli) [µg/mL]
CCOc1cc2c(cc1Cl)nc(-c1cccc([N+](=O)[O-])c1)n2C1CCCC1,25,50,6.25,12.5,25,50
Clc1cc2nc(-c3ccc4ccccc4c3)[nH]c2cc1Cl,25,50,25,50,50,50
Clc1ccc(-c2nc3cc(Cl)ccc3n2C2CCCC2)cc1,25,50,25,50,50,25
Clc1cc2nc(Br)n(C3CCCC3)c2cc1Cl,25,3.12,25,6.25,6.25,50
OC(Cn1cncn1)(Cn1cncn1)c1ccc(F)cc1F [FLUCONAZOLE],–,–,1.56,–,–,–
Clc1ccc(-c2nc3cc(Cl)c(Cl)cc3[nH]2)cc1,50,3.12,12.5,3.12,3.12,50
Fc1ccc(-c2nc3cc(Cl)ccc3n2C2CCCC2)cc1,12.5,25,12.5,25,25,25
Nc1nc2cc(Cl)ccc2n1C1CCCC1,25,25,25,50,50,50
CC1(C)S[C@@H]2[C@H](NC(=O)[C@H](N)c3ccccc3)C(=O)N2[C@H]1C(=O)OCOC(=O)[C@@H]1N2C(=O)C[C@H]2S(=O)(=O)C1(C)C [SULTAMICILLIN],0.78,0.39,–,25,25,–
Clc1ccc2c(c1)nc(-c1ccc(OCc3ccccc3)cc1)n2C1CCCC1,50,3.12,25,6.25,6.25,50
CC(=O)Oc1ccc(-c2nc3cc(Cl)c(Cl)cc3n2C2CCCC2)cc1,25,50,12.5,50,50,25
Clc1cc2nc(Cl)n(C3CCCC3)c2cc1Cl,25,3.12,50,6.25,6.25,50
CCOc1cc2c(cc1Cl)nc(-c1ccc(Cl)cc1)n2C1CCCC1,25,50,25,50,50,50
N#Cc1ccc(-c2nc3cc(Cl)ccc3n2C2CCCC2)cc1,50,50,6.25,≥ 50,≥ 50,50
Clc1ccc2c(c1)ncn2C1CCCC1,50,50,50,50,50,≥ 50
CC1(C)S[C@@H]2[C@H](NC(=O)[C@H](N)c3ccccc3)C(=O)N2[C@H]1C(=O)O [AMPICILLIN],–,0.78,–,50,50,–
Clc1cc2nc(-c3ccc4ccccc4c3)n(C3CCCC3)c2cc1Cl,12.5,50,12.5,25,25,50
O=C(O)c1cn(C2CC2)c2cc(N3CCNCC3)c(F)cc2c1=O [CIPROFLOXACIN],0.09,0.78,–,12.5,–,–

SMILES,MIC (Bacillus subtilis) [µg/mL],MIC (Staphylococcus aureus [1]) [µg/mL],MIC (Candida albicans) [µg/mL],MIC (Staphylococcus aureus [2]) [µg/mL],MIC (Staphylococcus aureus [3]) [µg/mL],MIC (Escherichia coli) [µg/mL]
Nc1nc2cc(Cl)c(Cl)cc2n1C1CCCC1,6.25,3.12,6.25,6.25,6.25,50
CCOc1cc2c(cc1Cl)nc(-c1ccc(F)cc1)n2C1CCCC1,25,6.25,50,6.25,6.25,50
COc1ccc(-c2nc3cc(Cl)c(Cl)cc3n2C2CCCC2)cc1,50,25,6.25,25,25,50
Clc1ccc2c(c1)nc(-c1ccc3ccccc3c1)n2C1CCCC1,25,25,6.25,25,25,50
CC(C)(C)c1ccc(-c2nc3cc(Cl)c(Cl)cc3n2C2CCCC2)cc1,25,6.25,25,25,25,50
CC(C)(C)c1ccc(-c2nc3cc(Cl)ccc3n2C2CCCC2)cc1,50,50,12.5,6.25,12.5,25
CC(C)Nc1nc2cc(Cl)c(Cl)cc2n1C1CCCC1,50,50,50,50,50,50
CC(=O)Oc1ccc(-c2nc3cc(Cl)ccc3n2C2CCCC2)cc1,50,50,50,50,50,50
CC(C)(C)c1ccc(-c2nc3cc(Cl)c(Cl)cc3[nH]2)cc1,6.25,3.12,12.5,3.12,3.12,50
Clc1cc2ncn(C3CCCC3)c2cc1Cl,12.5,6.25,12.5,6.25,6.25,50
O=[N+]([O-])c1cccc(-c2nc3cc(Cl)ccc3n2C2CCCC2)c1,25,50,12.5,50,50,50
Fc1ccc(-c2nc3cc(Cl)c(Cl)cc3[nH]2)cc1,6.25,3.12,6.25,3.12,3.12,50
Clc1ccc(-c2nc3cc(Cl)c(Cl)cc3n2C2CCCC2)cc1,25,50,12.5,50,50,50
Fc1ccc(-c2nc3cc(Cl)c(Cl)cc3n2C2CCCC2)cc1,50,25,25,50,50,25
COc1ccc(-c2nc3cc(Cl)ccc3n2C2CCCC2)cc1,25,50,12.5,50,50,25
CCOc1cc2c(cc1Cl)nc(-c1ccc(OC(C)=O)cc1)n2C1CCCC1,25,50,6.25,50,50,50
CN(C)c1ccc(-c2nc3cc(Cl)ccc3n2C2CCCC2)cc1,25,12.5,12.5,25,25,50
